This is an account of results in ChEMBL document CHEMBL1649503, “Alkoxyalkyl esters of 9-(s)-(3-hydroxy-2-phosphonomethoxypropyl) adenine are potent and selective inhibitors of hepatitis B virus (HBV) replication in vitro and in HBV transgenic mice in vivo” (Antimicrob Agents Chemother, 2009).

Each structure is given as a SMILES string.

Data set [1] concerns Hepatitis B virus. Kind of data set: Antiviral activity against HBV harboring RNA polymerase N236T mutant gene infected in human HuH7 cells assessed as decrease in viral transient transfection […]. The data set is classed as functional, organism-based. As to conditions: Huh-7. The method in brief: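 Lamivudine- and adefovir-resistant HBV mutants introduced into Huh7 cells by transient transfection. Compounds were tested in a 5-day assay.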

In data set [2] the test system is Hepatitis B virus. Kind of data set: Antiviral activity against wild type HBV infected in human HuH7 cells assessed as decrease in viral transient transfection after 5 days. The conditions noted are these: Huh-7, 5 days.
For data set [3], the system named is Hepatitis B virus. Kind of data set: Antiviral activity against HBV harboring RNA polymerase L180M mutant gene infected in human HuH7 cells assessed as decrease in viral transient transfection after 5 days. As to conditions: Huh-7, 5 days.
Data set [4] concerns Hepatitis B virus. Kind of data set: Antiviral activity against HBV harboring RNA polymerase M204V mutant gene infected in human HuH7 cells assessed as decrease in viral transient transfection after 5 days. The conditions noted are these: Huh-7, 5 days.
Data set [5] concerns Hepatitis B virus. In words: Antiviral activity against HBV harboring RNA polymerase M204I mutant gene infected in human HuH7 cells assessed as decrease in viral transient transfection after 5 days. The conditions noted are these: Huh-7, 5 days.
For data set [6], the system named is Hepatitis B virus. In words: Antiviral activity against HBV harboring RNA polymerase L180M/M204V mutant gene infected in human HuH7 cells assessed as decrease in viral transient transfection after 5 days. The conditions noted are these: Huh-7, 5 days.
Data set [7] relates to Hepatitis B virus. Kind of data set: Antiviral activity against HBV infected in transgenic mouse assessed as decrease in liver viral DNA level at 4 mg/kg, po administered daily for 14 days measured post last dose. The data set is classed as functional. The conditions noted are these: for ED50: Hepatitis B virus, Liver, 336 h; for ED90: dose 4 mg/kg. Put shortly: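 Homozygous male and female HBV transgenic mice (founder 1.3.32; 22.2 ± 2.8 g) received drug in distilled water by oral gavage, 0.1 ml/10 g, at 7 µmol/kg (4 mg/kg) daily for 14 days. About 0.1 g liver was lysed at necropsy, and DNA was extracted with phenol-chloroform. HBV DNA was measured by qPCR normalized to GAPDH, using duplicate CTs against a dilution standard curve, in relative units/µg cell DNA.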

For data set [8], the system named is Hepatitis B virus. In words: Antiviral activity against HBV infected in human HepG2(2.2.15) cells assessed as decrease in extracellular viral DNA level after 24 hrs by blot hybridization assay. As to conditions: HepG2 2.2.15, 24 h. The data set is classed as functional, organism-based. The method in brief: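 Confluent 2.2.15 cells in RPMI 1640 with 2% FBS got nine consecutive daily doses, with medium replaced daily with drug-containing medium. Six wells per concentration over two replicate plates. Cells were pelleted from the medium, which was kept at 4°C and not frozen. Extracellular HBV DNA was quantified by blot hybridization 24 h after the last dose.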

Data set [9] in a line: Cytotoxicity against human HepG2(2.2.15) cells after 24 hrs by neutral red assay. The data set is classed as cell-based. The method in brief: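 2.2.15 cells, RPMI 1640 with 2% FBS, dosed daily for nine consecutive days. Viability was read by neutral red uptake, absorbance of internalized dye at 510, 24 h after the last treatment, three cultures per concentration.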
The nature of data set [10]: Selectivity index, ratio of CC50 for human HepG2(2.2.15) cells to EC50 for HBV infected in human HepG2(2.2.15) cells. Put shortly: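 Ratio from two 2.2.15 readouts after nine daily doses in RPMI/2% FBS. Extracellular HBV DNA was measured by quantitative blot hybridization and cytotoxicity by neutral red uptake (three cultures per concentration), both 24 h after the final dose.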

Data set [11] deals with HepG2. Kind of data set: Drug metabolism in human HepG2 cells assessed as unidentified metabolite uptake at 10 uM after 24 hrs. The data set is classed as ADME, cell-based. As to conditions: hepg2, 24 h. Put shortly:
(§1)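 Nearly confluent HepG2 flasks got 14C-labeled drug (final 10 µM, 50 mCi/mmol) for 24 h. Cells were washed with cold PBS, lysed in water by two freeze-thaw cycles and sonication, then extracted with cold TCA (8% final) and centrifuged at 4°C. Supernatant was counted and analyzed by SAX ion-exchange HPLC, with metabolites assigned by retention versus reference standards.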

Data set [12] concerns HepG2. Kind of data set: Drug metabolism in human HepG2 cells assessed as unidentified metabolite uptake at 10 uM after 48 hrs. The data set is classed as ADME, cell-based. The conditions noted are these: hepg2, 48 h.
Data set [13] relates to HepG2. In words: Drug metabolism in human HepG2 cells assessed as HPMPA uptake at 10 uM after 24 hrs. The data set is classed as ADME, cell-based. The conditions noted are these: hepg2, 24 h. Put shortly:
as §1

Data set [14] has as its system HepG2. Kind of data set: Drug metabolism in human HepG2 cells assessed as HPMPA uptake at 10 uM after 48 hrs. The data set is classed as ADME, cell-based. As to conditions: hepg2, 48 h.
For data set [15], the system named is HepG2. In words: Drug metabolism in human HepG2 cells assessed as HPMPAp uptake at 10 uM after 24 hrs. The data set is classed as ADME, cell-based. The conditions noted are these: hepg2, 24 h. Put shortly: as §1
In data set [16] the test system is HepG2. In words: Drug metabolism in human HepG2 cells assessed as HPMPAp uptake at 10 uM after 48 hrs. The data set is classed as ADME, cell-based. The conditions noted are these: hepg2, 48 h.
Data set [17] has as its system HepG2. Kind of data set: Drug metabolism in human HepG2 cells assessed as HPMPApp uptake at 10 uM after 24 hrs. The data set is classed as ADME, cell-based. The conditions noted are these: hepg2, 24 h. The method in brief:
as §1

In data set [18] the test system is HepG2. Kind of data set: Drug metabolism in human HepG2 cells assessed as HPMPApp uptake at 10 uM after 48 hrs. The data set is classed as ADME, cell-based. The conditions noted are these: hepg2, 48 h.

`Nc1ccn([C@@H]2CS[C@H](CO)O2)c(=O)n1` [LAMIVUDINE]: the EC50 is 0.3 µM with Hepatitis B virus [1]; 16 µM with Hepatitis B virus [3]; above 100 µM in the data set with Hepatitis B virus [4]; above 100 µM with Hepatitis B virus [5]; above 100 µM in the data set on Hepatitis B virus [6]. The concentration for an effect of 90% (EC90) with Hepatitis B virus [1] is 1.5 µM; with Hepatitis B virus [2], 3 µM; in the data set on Hepatitis B virus [3] it was 41 µM; in the data set on Hepatitis B virus [4] it was above 100 µM; in the data set on Hepatitis B virus [5], above 100 µM; in the data set with Hepatitis B virus [6] it was above 100 µM.
Regarding `CC(C)(C)C(=O)OCOP(=O)(COCCn1cnc2c(N)ncnc21)OCOC(=O)C(C)(C)C` [ADEFOVIR DIPIVOXIL], the EC50 in the data set on Hepatitis B virus [1] was determined as 14 µM; in the data set with Hepatitis B virus [2], 2 µM; with Hepatitis B virus [3], 2.6 µM; with Hepatitis B virus [4] it was 1.5 µM; in the data set with Hepatitis B virus [5], 2.4 µM; with Hepatitis B virus [6], 2.5 µM. For the same molecule, the EC90 is 52 µM in the data set with Hepatitis B virus [1]; 7 µM with Hepatitis B virus [2]; 7.3 µM in the data set with Hepatitis B virus [3]; 7.2 µM in the data set on Hepatitis B virus [4]; 8 µM in the data set with Hepatitis B virus [5]; 7.6 µM with Hepatitis B virus [6]. Moreover, the ED50 in the data set with Hepatitis B virus [7] was 0.2 µmol/kg. The ED90 in the data set on Hepatitis B virus [7] was found to be 3.6 µmol/kg.
Regarding `Nc1ncnc2c1ncn2C[C@@H](CO)OCP(=O)(O)O`, the EC50 with Hepatitis B virus [8] came to 1.2 µM. For the same molecule, in the data set with Hepatitis B virus [8], the EC90 was 5.05 µM. In addition, the CC50 at 24 h in [9] was above 300 µM. Further, the “Selectivity Index” value in data set [10] is reported as above 60. Also, the Drug uptake with HepG2 [11] was determined as 33 pmol; with HepG2 [12], 62 pmol; in the data set on HepG2 [13], 26 pmol; in the data set on HepG2 [14], 10 pmol; with HepG2 [15], 27 pmol; in the data set with HepG2 [16], 70 pmol. Also, the Drug uptake in the data set with HepG2 [17] stood at 34 pmol; in the data set on HepG2 [18], 13 pmol.
Regarding `CCCCCCCCCCCCCCCCCCOCCOP(=O)(O)CO[C@H](CO)Cn1cnc2c(N)ncnc21`, in the data set on Hepatitis B virus [8], the EC50 was determined as 0.076 µM and the EC90 is 0.211 µM. Moreover, the 50% cytotoxic concentration (CC50) at 24 h in [9] was above 300 µM. For the same molecule, the “Selectivity Index” value in [10] is reported as above 1422. Moreover, in the data set on Hepatitis B virus [7], the ED50 turned out to be 0.35 µmol/kg and the ED90 turned out to be 6.91 µmol/kg.
Consider `CC(C)CCCCCCCCCCCCCCOCCCOP(=O)(O)CO[C@H](CO)Cn1cnc2c(N)ncnc21`, for which, in the data set on Hepatitis B virus [8], the EC50 turned out to be 0.059 µM and the EC90 was determined as 0.181 µM. In addition, the CC50 at 24 h in data set [9] was above 300 µM. The “Selectivity Index” value in data set [10] is listed as above 1657. For the same molecule, in the data set with Hepatitis B virus [7], the median effective dose (ED50) came to 0.082 µmol/kg and the ED90 amounted to 2.96 µmol/kg.
